# Measured values of several laboratories.
# Each line is one published result; the experiments were not run side by side.
# TNKS: Poly [ADP-ribose] polymerase tankyrase-1 (TNKS, Homo sapiens, UniProt O95271)
# NTRK3: NT-3 growth factor receptor (NTRK3, Homo sapiens, UniProt Q16288)
SMILES,target,test,system,conditions,inhibition [%]
CC1=C(/C=C/C(C)=C/C=C/C(C)=C/C(=O)O)C(C)(C)CCC1,"Prothrombin (Rattus norvegicus, UniProt P18292)","enzyme activity, inhibitor",,200 µg/mL,92
COc1ccc(C(N)=O)cc1NC(=O)c1cccc(-c2cnc3[nH]c(=O)n(C)c3c2)c1,TNKS,"enzyme activity, inhibitor",,0.1 µM,0
CC(=O)c1nn(CC(=O)N2C[C@H](F)C[C@H]2C(=O)Nc2cccc(Br)n2)c2ccc(-c3cnc(C)nc3)cc12,"Dipeptidyl peptidase 4 (DPP4, Homo sapiens, UniProt P27487)","enzyme activity, inhibitor",,10 µM,-1
OCc1cc(C(O)CNCCCCCCOCCCCc2ccccc2)ccc1O (centres unmarked),"C-X-C chemokine receptor type 4 (CXCR4, Homo sapiens, UniProt P61073)","calcium signal, antagonist",U87.CD4.CXCR4,20 µM,15
C[C@H]1C[C@@H](N2C(=N)N[C@](C)(c3cccc(Nc4ccc(C5CC5)nc4)c3Cl)CC2=O)CCO1,"Cathepsin E (CTSE, Homo sapiens, UniProt P14091)","enzyme activity, inhibitor",,10 µM,86
O=C(Nc1ccc2[nH]ncc2c1)c1cccc(NC(=S)Nc2ccc(C(F)(F)F)cc2)c1,NTRK3,"enzyme activity, inhibitor, FRET",,1 µM,17.3
Ic1cccc2cnccc12,TNKS,"enzyme activity, inhibitor",,10 µM,7
CN(C)C1CCN(CC#Cc2nn(C3CCCC3)c3nc(NCc4ccccc4)ncc23)C1 (centres unmarked),"RAC-alpha serine/threonine-protein kinase (AKT1, Homo sapiens, UniProt P31749)","enzyme activity, inhibitor, FRET",,1 µM,5
COC(=O)c1c(O)ccc(O)c1C(=O)c1c(O)cc2c(c1O)[C@@H]1C=C[C@@]3(C2)[C@@H](OC(C)=O)c2cc(C)cc(O)c2C(=O)C3(O)C1=O (some centres unmarked),"PSMB6/PSMB5/PSMB7 (Homo sapiens, UniProt P28072+P28074+Q99436)","enzyme activity in cells, inhibitor",MCF7,20 µg/mL,67
O=C(Nc1ccc(OC(F)(F)F)cc1)Nc1cccc(C(=O)Nc2ccc3[nH]ncc3c2)c1,NTRK3,"enzyme activity, inhibitor, FRET",,1 µM,17.3
CNC(=O)c1cc(Oc2ccc(NC(=O)Nc3ccc(Cl)c(C(F)(F)F)c3)cc2)ccn1,"Dual specificity mitogen-activated protein kinase kinase 7 (MAP2K7, Homo sapiens, UniProt O14733)","enzyme activity, inhibitor",,0.3 µM,9
